Drawing on ChEMBL document CHEMBL4325860, “Synthesis of novel 2-(1-adamantanylcarboxamido)thiophene derivatives. Selective cannabinoid type 2 (CB2) receptor agonists as potential agents for the treatment of skin inflammatory disease” (Eur J Med Chem, 2019), this text covers inhibition, Ki and Ratio Ki for 14 compounds.

A value given as a limit tells only on which side of the number the result lay.

Chain of Cannabinoid receptor 1 (CB1R) (P21554 whole entry): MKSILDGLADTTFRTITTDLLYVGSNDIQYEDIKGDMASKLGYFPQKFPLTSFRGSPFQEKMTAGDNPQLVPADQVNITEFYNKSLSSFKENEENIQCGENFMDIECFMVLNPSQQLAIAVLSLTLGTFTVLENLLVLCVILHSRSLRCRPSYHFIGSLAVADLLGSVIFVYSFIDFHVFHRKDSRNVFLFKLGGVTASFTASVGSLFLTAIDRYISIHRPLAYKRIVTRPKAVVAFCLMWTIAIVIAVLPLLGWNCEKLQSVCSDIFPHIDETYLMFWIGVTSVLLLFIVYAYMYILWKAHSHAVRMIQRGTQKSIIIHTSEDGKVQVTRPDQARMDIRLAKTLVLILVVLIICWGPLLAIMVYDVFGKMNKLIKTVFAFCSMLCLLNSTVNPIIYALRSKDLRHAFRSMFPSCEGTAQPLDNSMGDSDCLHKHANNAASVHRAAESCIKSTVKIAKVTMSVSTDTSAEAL
Chain of Cannabinoid receptor 1 (P21554 whole entry): as above

For one series, the target named is T1, Cannabinoid receptor 2 (Homo sapiens, UniProt P34972). In words: Displacement of [3H]CP55940 from recombinant human CB2R expressed in HEK293 cell membranes at 10 uM measured after 90 mins relative to control.
T1 sequence (P34972 whole entry): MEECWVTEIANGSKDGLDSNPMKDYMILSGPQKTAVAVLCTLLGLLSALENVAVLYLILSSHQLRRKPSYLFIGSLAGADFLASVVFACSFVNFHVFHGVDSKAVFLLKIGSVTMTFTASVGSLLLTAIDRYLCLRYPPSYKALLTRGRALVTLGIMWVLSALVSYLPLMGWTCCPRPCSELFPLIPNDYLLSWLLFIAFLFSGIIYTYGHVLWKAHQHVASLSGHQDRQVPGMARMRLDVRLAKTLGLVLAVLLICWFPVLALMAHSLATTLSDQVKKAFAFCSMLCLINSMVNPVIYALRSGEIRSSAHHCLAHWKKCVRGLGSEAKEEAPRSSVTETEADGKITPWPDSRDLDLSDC
Conditions: not given
With `CCc1c(C)sc(NC(=O)c2ccc(F)cc2)c1C(=O)OC`, the inhibition was > 50%.
With `COC(=O)c1c(NC(=O)C23CC4CC(CC(C4)C2)C3)cnn1C`, the inhibition is > 50%.
In the case of `CCc1c(C)sc(NC(=O)c2ccc(Cl)cc2)c1C(=O)OC`, the inhibition is > 50%.
For the compound `COC(=O)c1c(NC(=O)NC23CC4CC(CC(C4)C2)C3)sc2c1CCCC2`, the inhibition is > 50%.
On the same count and under the same terms, as for `COC(=O)c1c(NC(=O)Oc2ccccc2)sc2c1CCCC2`, the figure is > 50%; as for `COC(=O)c1c(C)noc1NC(=O)C12CC3CC(CC(C3)C1)C2`, > 50%; as for `COC(=O)c1c(NC(=O)N2CCCCC2)sc2c1CCCC2`, > 50%.
For `COC(=O)c1c(NC(=O)C23CC4CC(CC(C4)C2)C3)sc2c1CCSC2`, the inhibition is > 50%.
Turning to `COC(=O)c1cc(C)sc1NC(=O)C12CC3CC(CC(C3)C1)C2`, the inhibition is > 50%.
The same measure, in the same setting: with `COC(=O)c1[nH]ccc1NC(=O)C12CC3CC(CC(C3)C1)C2` the figure was > 50%.
As for `COC(=O)c1c(NC(=O)C23CC4CC(CC(C4)C2)C3)sc2c1CCS(=O)(=O)C2`, the inhibition was > 50%.
In the case of `COC(=O)c1ccsc1NC(=O)C12CC3CC(CC(C3)C1)C2`, the inhibition was > 50%.
On the same count and under the same terms, as for `COC(=O)c1cc(-c2ccccc2)sc1NC(=O)C12CC3CC(CC(C3)C1)C2`, the figure is > 50%.

Another series addresses Cannabinoid receptor 1 (Homo sapiens, UniProt P21554). As to the kind of experiment: Displacement of [3H]CP55940 from recombinant human CB1R expressed in HEK293 cell membranes measured after 90 mins.
Conditions: not given
On to `CCc1c(C)sc(NC(=O)c2ccc(F)cc2)c1C(=O)OC`, for which the inhibition constant Ki was > 10000 nM.
For `COC(=O)c1c(NC(=O)C23CC4CC(CC(C4)C2)C3)cnn1C`, the inhibition constant Ki is > 10000 nM.
Same read-out and setting: with `CCc1c(C)sc(NC(=O)c2ccc(Cl)cc2)c1C(=O)OC` the figure was > 10000 nM.
In the case of `COC(=O)c1c(NC(=O)NC23CC4CC(CC(C4)C2)C3)sc2c1CCCC2`, the inhibitory constant (Ki) was > 10000 nM.
`COC(=O)c1c(NC(=O)Oc2ccccc2)sc2c1CCCC2`: the inhibition constant (Ki) is > 10000 nM.
For the compound `COC(=O)c1c(C)noc1NC(=O)C12CC3CC(CC(C3)C1)C2`, the Ki is > 10000 nM.
For the compound `COC(=O)c1c(NC(=O)N2CCCCC2)sc2c1CCCC2`, the inhibition constant (Ki) was > 10000 nM.
Same read-out and setting: with `COC(=O)c1c(NC(=O)C23CC4CC(CC(C4)C2)C3)sc2c1CCSC2` the figure was > 10000 nM.
For `COC(=O)c1cc(C)sc1NC(=O)C12CC3CC(CC(C3)C1)C2`, the Ki is > 10000 nM.
Regarding `COC(=O)c1[nH]ccc1NC(=O)C12CC3CC(CC(C3)C1)C2`, the Ki is > 10000 nM.
In the case of `COC(=O)c1c(NC(=O)C23CC4CC(CC(C4)C2)C3)sc2c1CCS(=O)(=O)C2`, the inhibition constant (Ki) was > 10000 nM.
In the case of `COC(=O)c1ccsc1NC(=O)C12CC3CC(CC(C3)C1)C2`, the inhibition constant (Ki) was > 10000 nM.
For the compound `COC(=O)c1cc(-c2ccccc2)sc1NC(=O)C12CC3CC(CC(C3)C1)C2`, the Ki was > 10000 nM.

The species named for a further series is Homo sapiens. In words: Selectivity index, ratio of Ki for displacement of [3H]CP55940 from recombinant human CB1R expressed in HEK293 cell membranes to Ki for displacement of [3H]CP55940 from recombinant human CB2R expressed in HEK293 cell membranes.
Conditions: not given
The gist of the method:
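Competition binding on membranes of HEK cells transfected with human CB1R or CB2R, radioligand [³H]CP-55,940. Ki from at least three separate experiments run in duplicate, reported as mean. Selectivity index = Ki(CB1R)/Ki(CB2R).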
As for `CCc1c(C)sc(NC(=O)c2ccc(F)cc2)c1C(=O)OC`, the Ratio Ki was > 20.
The same measure, in the same setting: with `COC(=O)c1c(NC(=O)C23CC4CC(CC(C4)C2)C3)cnn1C` the figure was > 9.
Turning to `CCc1c(C)sc(NC(=O)c2ccc(Cl)cc2)c1C(=O)OC`, the Ratio Ki was > 16.
As to `COC(=O)c1c(NC(=O)NC23CC4CC(CC(C4)C2)C3)sc2c1CCCC2`, the Ratio Ki is > 477.
`COC(=O)c1c(NC(=O)Oc2ccccc2)sc2c1CCCC2`: the Ratio Ki was > 41.
On the same count and under the same terms, as for `COC(=O)c1c(C)noc1NC(=O)C12CC3CC(CC(C3)C1)C2`, the figure is > 154; as for `COC(=O)c1c(NC(=O)N2CCCCC2)sc2c1CCCC2`, > 51; as for `COC(=O)c1c(NC(=O)C23CC4CC(CC(C4)C2)C3)sc2c1CCSC2`, > 197.
Same read-out and setting: as for `COC(=O)c1cc(C)sc1NC(=O)C12CC3CC(CC(C3)C1)C2`, the figure is > 433; as for `COC(=O)c1[nH]ccc1NC(=O)C12CC3CC(CC(C3)C1)C2`, > 4; as for `COC(=O)c1c(NC(=O)C23CC4CC(CC(C4)C2)C3)sc2c1CCS(=O)(=O)C2`, > 6.
Same read-out and setting: with `COC(=O)c1ccsc1NC(=O)C12CC3CC(CC(C3)C1)C2` the figure was > 68.
`COC(=O)c1cc(-c2ccccc2)sc1NC(=O)C12CC3CC(CC(C3)C1)C2`: the Ratio Ki is > 1540.

Another series addresses Cannabinoid receptor 1 (CB1R) (Homo sapiens, UniProt P21554). In words: Displacement of [3H]CP55940 from recombinant human CB1R expressed in HEK293 cell membranes at 10 uM measured after 90 mins relative to control. The settings on record: membranes of HEK293 cells expressing recombinant human CB1R, probe [3H]CP55940.
For the compound `Cc1ccc(Cn2nc(C(=O)N[C@@H]3C(C)(C)[C@@H]4CC[C@@]3(C)C4)cc2-c2ccc(Cl)c(C)c2)cc1`, the inhibition at 1.5 h, 10 µM was < 50%.
Take `CCc1c(C)sc(NC(=O)c2ccc(F)cc2)c1C(=O)OC`: the inhibition at 1.5 h, 10 µM is < 50%.
For the compound `COC(=O)c1c(NC(=O)C23CC4CC(CC(C4)C2)C3)cnn1C`, the inhibition at 1.5 h, 10 µM was < 50%.
With `CCc1c(C)sc(NC(=O)c2ccc(Cl)cc2)c1C(=O)OC`, the inhibition at 1.5 h, 10 µM is < 50%.
Same read-out and setting: with `COC(=O)c1c(NC(=O)NC23CC4CC(CC(C4)C2)C3)sc2c1CCCC2` the figure was < 50%; with `COC(=O)c1c(NC(=O)Oc2ccccc2)sc2c1CCCC2`, < 50%; with `COC(=O)c1c(C)noc1NC(=O)C12CC3CC(CC(C3)C1)C2`, < 50%.
On to `COC(=O)c1c(NC(=O)N2CCCCC2)sc2c1CCCC2`, for which the inhibition at 1.5 h, 10 µM was < 50%.
For `COC(=O)c1c(NC(=O)C23CC4CC(CC(C4)C2)C3)sc2c1CCSC2`, the inhibition at 1.5 h, 10 µM was < 50%.
On the same count and under the same terms, as for `COC(=O)c1cc(C)sc1NC(=O)C12CC3CC(CC(C3)C1)C2`, the figure is < 50%; as for `COC(=O)c1[nH]ccc1NC(=O)C12CC3CC(CC(C3)C1)C2`, < 50%; as for `COC(=O)c1c(NC(=O)C23CC4CC(CC(C4)C2)C3)sc2c1CCS(=O)(=O)C2`, < 50%.
For `COC(=O)c1ccsc1NC(=O)C12CC3CC(CC(C3)C1)C2`, the inhibition at 1.5 h, 10 µM was < 50%.
With `COC(=O)c1cc(-c2ccccc2)sc1NC(=O)C12CC3CC(CC(C3)C1)C2`, the inhibition at 1.5 h, 10 µM is < 50%.

The target of another series is T1, Cannabinoid receptor 2. As to the kind of experiment: Displacement of [3H]CP55940 from recombinant human CB2R expressed in HEK293 cell membranes measured after 90 mins.
Conditions: not given
Consider `CCc1c(C)sc(NC(=O)c2ccc(F)cc2)c1C(=O)OC`, for which the inhibition constant Ki was 496 nM.
In the case of `COC(=O)c1c(NC(=O)C23CC4CC(CC(C4)C2)C3)cnn1C`, the Ki came to 1080 nM.
For `CCc1c(C)sc(NC(=O)c2ccc(Cl)cc2)c1C(=O)OC`, the inhibitory constant (Ki) was 621 nM.
Regarding `COC(=O)c1c(NC(=O)NC23CC4CC(CC(C4)C2)C3)sc2c1CCCC2`, the inhibition constant (Ki) is 21 nM.
`COC(=O)c1c(NC(=O)Oc2ccccc2)sc2c1CCCC2`: the inhibition constant Ki stood at 244 nM.
Take `COC(=O)c1c(C)noc1NC(=O)C12CC3CC(CC(C3)C1)C2`: the Ki was 64.7 nM.
Turning to `COC(=O)c1c(NC(=O)N2CCCCC2)sc2c1CCCC2`, the inhibition constant (Ki) is 196 nM.
Turning to `COC(=O)c1c(NC(=O)C23CC4CC(CC(C4)C2)C3)sc2c1CCSC2`, the Ki was 50.7 nM.
Regarding `COC(=O)c1cc(C)sc1NC(=O)C12CC3CC(CC(C3)C1)C2`, the Ki was found to be 23.1 nM.
Take `COC(=O)c1[nH]ccc1NC(=O)C12CC3CC(CC(C3)C1)C2`: the Ki stood at 2140 nM.
Take `COC(=O)c1c(NC(=O)C23CC4CC(CC(C4)C2)C3)sc2c1CCS(=O)(=O)C2`: the inhibition constant (Ki) came to 1670 nM.
Consider `COC(=O)c1ccsc1NC(=O)C12CC3CC(CC(C3)C1)C2`, for which the inhibition constant (Ki) stood at 1320 nM.
In the case of `COC(=O)c1cc(-c2ccccc2)sc1NC(=O)C12CC3CC(CC(C3)C1)C2`, the inhibition constant Ki came out at 6.48 nM.
